In ChEMBL document CHEMBL3233008, “Design, synthesis, and biological evaluation of Erythrina alkaloid analogues as neuronal nicotinic acetylcholine receptor antagonists” (J Med Chem, 2013):
pIC50, pKi: −log10 of the molar value. Activity calls are given as the source filed them. The calls are words filed in the database; no cut-off is given here.

Assays:
[1] = molecular target: Neuronal acetylcholine receptor; alpha4/beta2 (Homo sapiens, UniProt P17787+P43681); assay: Displacement of [3H]cytisine from alpha4/beta2 nAChR (unknown origin); type: protein-complex assay
Neuronal acetylcholine receptor; alpha4/beta2 (Homo sapiens, UniProt P17787+P43681), sequence (P17787 whole entry): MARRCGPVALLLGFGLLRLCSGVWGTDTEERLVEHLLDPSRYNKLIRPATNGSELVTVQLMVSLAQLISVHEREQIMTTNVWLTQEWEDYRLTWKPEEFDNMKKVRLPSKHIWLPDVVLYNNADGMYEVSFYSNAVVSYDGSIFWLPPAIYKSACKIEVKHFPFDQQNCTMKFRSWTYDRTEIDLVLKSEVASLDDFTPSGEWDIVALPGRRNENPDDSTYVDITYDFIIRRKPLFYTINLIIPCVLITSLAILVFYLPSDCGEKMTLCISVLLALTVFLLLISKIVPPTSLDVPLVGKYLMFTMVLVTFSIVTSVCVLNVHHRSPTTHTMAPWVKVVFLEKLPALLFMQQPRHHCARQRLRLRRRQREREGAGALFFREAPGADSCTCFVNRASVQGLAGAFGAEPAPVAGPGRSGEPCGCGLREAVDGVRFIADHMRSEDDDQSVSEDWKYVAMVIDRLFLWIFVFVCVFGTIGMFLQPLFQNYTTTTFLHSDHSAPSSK
Neuronal acetylcholine receptor; alpha4/beta2 (Homo sapiens, UniProt P17787+P43681), sequence (P43681 whole entry): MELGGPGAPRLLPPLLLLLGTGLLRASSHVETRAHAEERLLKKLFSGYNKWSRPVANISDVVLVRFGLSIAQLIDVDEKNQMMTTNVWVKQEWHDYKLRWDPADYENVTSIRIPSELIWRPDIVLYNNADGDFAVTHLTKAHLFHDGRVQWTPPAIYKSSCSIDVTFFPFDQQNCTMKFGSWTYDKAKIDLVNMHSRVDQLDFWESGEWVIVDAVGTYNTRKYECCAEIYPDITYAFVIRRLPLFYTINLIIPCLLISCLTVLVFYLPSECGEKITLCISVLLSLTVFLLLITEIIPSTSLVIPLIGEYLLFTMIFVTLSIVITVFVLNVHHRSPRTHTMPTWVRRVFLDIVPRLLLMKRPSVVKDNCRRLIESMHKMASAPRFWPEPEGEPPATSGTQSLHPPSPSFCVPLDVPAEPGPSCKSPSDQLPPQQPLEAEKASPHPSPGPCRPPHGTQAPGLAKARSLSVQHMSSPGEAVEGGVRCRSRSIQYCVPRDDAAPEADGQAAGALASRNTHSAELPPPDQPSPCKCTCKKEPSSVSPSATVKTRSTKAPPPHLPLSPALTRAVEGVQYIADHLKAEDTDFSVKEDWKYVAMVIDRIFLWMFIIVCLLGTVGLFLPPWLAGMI

[2] = molecular target: Neuronal acetylcholine receptor; alpha4/beta2 (Rattus norvegicus) (UniProt P09483+P12390); assay: (§1) Displacement of [3H]epibatidine from rat alpha4/beta2 nAChR expressed in HEK293 cells; type: cell-based
Outline: (§2)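 Membranes from HEK293 cells stably expressing rat α4β2, α3β4 or α4β4; [3H]epibatidine competition binding. IC50 converted to Ki by Cheng–Prusoff. Means of 3–5 experiments in duplicate.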

[3] = molecular target: Neuronal acetylcholine receptor; alpha4/beta2 (Rattus norvegicus, UniProt P09483+P12390); assay: as §1; type: cell-based; outline: as §2
Neuronal acetylcholine receptor; alpha4/beta2 (Rattus norvegicus, UniProt P09483+P12390), sequence (P09483 whole entry): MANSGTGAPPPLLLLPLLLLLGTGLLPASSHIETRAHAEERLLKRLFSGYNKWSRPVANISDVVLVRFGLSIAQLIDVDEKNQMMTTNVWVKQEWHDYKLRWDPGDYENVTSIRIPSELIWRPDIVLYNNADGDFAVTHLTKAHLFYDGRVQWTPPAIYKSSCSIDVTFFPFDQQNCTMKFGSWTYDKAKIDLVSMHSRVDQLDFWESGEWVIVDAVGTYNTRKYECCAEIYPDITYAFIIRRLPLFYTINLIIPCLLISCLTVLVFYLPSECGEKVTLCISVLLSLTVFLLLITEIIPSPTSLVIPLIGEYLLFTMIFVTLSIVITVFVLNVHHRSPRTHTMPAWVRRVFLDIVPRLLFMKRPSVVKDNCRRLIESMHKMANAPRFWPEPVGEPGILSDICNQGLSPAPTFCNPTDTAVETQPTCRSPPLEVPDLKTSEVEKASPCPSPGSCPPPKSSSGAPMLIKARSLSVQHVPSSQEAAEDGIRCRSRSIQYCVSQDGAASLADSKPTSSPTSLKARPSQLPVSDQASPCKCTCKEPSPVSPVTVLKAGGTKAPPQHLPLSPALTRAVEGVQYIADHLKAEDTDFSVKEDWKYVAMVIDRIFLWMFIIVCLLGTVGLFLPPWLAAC
Neuronal acetylcholine receptor; alpha4/beta2 (Rattus norvegicus, UniProt P09483+P12390), sequence (P12390 whole entry): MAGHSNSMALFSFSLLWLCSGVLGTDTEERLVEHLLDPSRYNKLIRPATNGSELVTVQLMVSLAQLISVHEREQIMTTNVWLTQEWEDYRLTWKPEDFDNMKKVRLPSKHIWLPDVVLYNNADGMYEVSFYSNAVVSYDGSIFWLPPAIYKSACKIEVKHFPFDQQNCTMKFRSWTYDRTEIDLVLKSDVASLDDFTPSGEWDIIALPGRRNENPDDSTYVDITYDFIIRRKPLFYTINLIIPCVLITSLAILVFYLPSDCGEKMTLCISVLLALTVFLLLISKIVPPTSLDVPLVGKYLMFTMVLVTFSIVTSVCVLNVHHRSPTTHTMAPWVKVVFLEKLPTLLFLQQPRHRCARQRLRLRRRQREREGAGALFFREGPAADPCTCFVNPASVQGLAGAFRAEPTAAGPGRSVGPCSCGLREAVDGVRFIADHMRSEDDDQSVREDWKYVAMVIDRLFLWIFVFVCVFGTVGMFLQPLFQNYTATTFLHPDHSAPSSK

[4] = molecular target: Neuronal acetylcholine receptor; alpha4/beta4 (Rattus norvegicus, UniProt P09483+P12392); assay: Displacement of [3H]epibatidine from rat alpha4/beta4 nAChR expressed in HEK293 cells; type: cell-based; outline: as §2
Neuronal acetylcholine receptor; alpha4/beta4, sequence (P09483 whole entry): as the sequence (P09483 whole entry) above
Neuronal acetylcholine receptor; alpha4/beta4, sequence (P12392 whole entry): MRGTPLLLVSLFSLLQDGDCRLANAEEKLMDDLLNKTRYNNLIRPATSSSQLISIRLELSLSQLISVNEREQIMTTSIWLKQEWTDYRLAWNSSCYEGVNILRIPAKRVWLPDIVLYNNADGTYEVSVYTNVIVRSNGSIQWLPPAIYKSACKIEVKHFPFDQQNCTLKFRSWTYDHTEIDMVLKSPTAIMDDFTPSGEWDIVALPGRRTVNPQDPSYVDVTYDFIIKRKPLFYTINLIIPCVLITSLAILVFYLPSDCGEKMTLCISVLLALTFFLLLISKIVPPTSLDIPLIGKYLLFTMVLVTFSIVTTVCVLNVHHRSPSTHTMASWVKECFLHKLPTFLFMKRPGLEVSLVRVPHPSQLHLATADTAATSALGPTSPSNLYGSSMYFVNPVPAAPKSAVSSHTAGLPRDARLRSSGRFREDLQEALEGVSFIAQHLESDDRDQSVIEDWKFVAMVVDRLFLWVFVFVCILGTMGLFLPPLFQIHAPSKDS

[5] = molecular target: T1, Neuronal acetylcholine receptor; alpha3/beta4 (Rattus norvegicus, UniProt P04757+P12392); assay: Displacement of [3H]epibatidine from rat alpha3/beta4 nAChR expressed in HEK293 cells; type: cell-based; outline: as §2
T1 sequence (P04757 whole entry): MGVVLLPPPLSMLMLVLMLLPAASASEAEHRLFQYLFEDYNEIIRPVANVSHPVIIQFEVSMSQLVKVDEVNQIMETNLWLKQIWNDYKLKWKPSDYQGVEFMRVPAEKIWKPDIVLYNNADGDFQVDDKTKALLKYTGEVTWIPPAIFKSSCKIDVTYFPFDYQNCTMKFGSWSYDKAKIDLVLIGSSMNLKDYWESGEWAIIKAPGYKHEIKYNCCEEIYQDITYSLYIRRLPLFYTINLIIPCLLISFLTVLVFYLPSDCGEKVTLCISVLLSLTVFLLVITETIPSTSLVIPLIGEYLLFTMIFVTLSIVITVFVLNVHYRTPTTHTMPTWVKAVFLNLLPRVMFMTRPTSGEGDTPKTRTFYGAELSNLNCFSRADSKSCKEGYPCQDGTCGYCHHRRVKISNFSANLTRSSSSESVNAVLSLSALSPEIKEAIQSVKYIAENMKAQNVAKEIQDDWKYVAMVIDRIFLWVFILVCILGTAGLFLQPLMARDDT
T1 sequence (P12392 whole entry): as the sequence (P12392 whole entry) above

[6] = Displacement of [3H]MLA from rat/mouse alpha7 nAChR/5HT3A expressed in tsA201 cells; type: cell-based
Outline: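 [3H]MLA binding on membranes from tsA201 cells transiently expressing a chimera of rat α7 amino-terminal domain and murine 5-HT3A ion-channel domain. Ki from IC50 via Cheng–Prusoff; 3–5 experiments in duplicate.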

[7] = molecular target: Nicotinic acetylcholine receptor alpha-4/beta-2 (Mus musculus, UniProt Q8R493+Q9ERK7); assay: Antagonist activity at mouse alpha4/beta2 nAChR expressed in HEK293 cells assessed as inhibition of (S)-nicotine-induced activity by FLIPR membrane potential blue assay; type: cell-based
Nicotinic acetylcholine receptor alpha-4/beta-2, sequence (Q9ERK7 whole entry): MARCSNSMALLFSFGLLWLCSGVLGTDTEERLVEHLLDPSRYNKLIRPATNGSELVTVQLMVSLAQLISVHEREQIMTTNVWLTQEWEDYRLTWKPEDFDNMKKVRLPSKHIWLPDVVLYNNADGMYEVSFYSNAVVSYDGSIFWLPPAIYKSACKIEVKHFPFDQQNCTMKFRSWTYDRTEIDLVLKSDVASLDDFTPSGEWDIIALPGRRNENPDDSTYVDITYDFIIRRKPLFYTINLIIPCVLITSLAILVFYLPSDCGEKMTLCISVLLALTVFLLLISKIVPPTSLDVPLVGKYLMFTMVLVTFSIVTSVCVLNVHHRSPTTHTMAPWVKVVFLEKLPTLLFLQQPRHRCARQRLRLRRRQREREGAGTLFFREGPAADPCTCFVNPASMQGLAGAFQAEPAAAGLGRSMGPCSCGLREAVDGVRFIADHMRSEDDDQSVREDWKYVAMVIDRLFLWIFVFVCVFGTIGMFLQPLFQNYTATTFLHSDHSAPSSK
Nicotinic acetylcholine receptor alpha-4/beta-2, sequence (Q8R493 whole entry): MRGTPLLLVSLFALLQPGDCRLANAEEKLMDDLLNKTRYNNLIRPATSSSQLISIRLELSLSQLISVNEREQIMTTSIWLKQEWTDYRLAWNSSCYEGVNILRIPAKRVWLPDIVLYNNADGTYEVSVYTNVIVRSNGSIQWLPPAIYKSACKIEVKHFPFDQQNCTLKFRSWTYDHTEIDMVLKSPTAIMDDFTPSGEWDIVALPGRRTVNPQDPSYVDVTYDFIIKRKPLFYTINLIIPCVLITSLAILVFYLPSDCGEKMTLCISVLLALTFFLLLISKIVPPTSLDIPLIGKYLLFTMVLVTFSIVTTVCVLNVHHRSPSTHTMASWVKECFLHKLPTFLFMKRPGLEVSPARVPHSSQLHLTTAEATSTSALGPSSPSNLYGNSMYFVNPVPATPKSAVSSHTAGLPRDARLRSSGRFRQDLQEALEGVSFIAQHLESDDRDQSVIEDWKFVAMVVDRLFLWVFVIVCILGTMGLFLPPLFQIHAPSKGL
Outline: (§3)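 Mouse α4β2 in stably transfected HEK293T cells and rat α3β4 in stable HEK293 cells; FLIPR Membrane Potential Blue read-out. (S)-Nicotine agonist at EC70–EC80: 1 μM for α4β2, 3 μM for α3β4. Functional IC50 from 3–5 experiments in duplicate.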

[8] = molecular target: T1, Neuronal acetylcholine receptor; alpha3/beta4; assay: Antagonist activity at rat alpha3/beta4 nAChR expressed in HEK293 cells assessed as inhibition of (S)-nicotine-induced activity by FLIPR membrane potential blue assay; type: cell-based; outline: as §3
[9] = molecular target: Neuronal acetylcholine receptor subunit alpha-7 (Homo sapiens, UniProt P36544); assay: Displacement of [3H]cytisine from alpha7 nAChR (unknown origin)
Neuronal acetylcholine receptor subunit alpha-7, sequence (P36544 whole entry): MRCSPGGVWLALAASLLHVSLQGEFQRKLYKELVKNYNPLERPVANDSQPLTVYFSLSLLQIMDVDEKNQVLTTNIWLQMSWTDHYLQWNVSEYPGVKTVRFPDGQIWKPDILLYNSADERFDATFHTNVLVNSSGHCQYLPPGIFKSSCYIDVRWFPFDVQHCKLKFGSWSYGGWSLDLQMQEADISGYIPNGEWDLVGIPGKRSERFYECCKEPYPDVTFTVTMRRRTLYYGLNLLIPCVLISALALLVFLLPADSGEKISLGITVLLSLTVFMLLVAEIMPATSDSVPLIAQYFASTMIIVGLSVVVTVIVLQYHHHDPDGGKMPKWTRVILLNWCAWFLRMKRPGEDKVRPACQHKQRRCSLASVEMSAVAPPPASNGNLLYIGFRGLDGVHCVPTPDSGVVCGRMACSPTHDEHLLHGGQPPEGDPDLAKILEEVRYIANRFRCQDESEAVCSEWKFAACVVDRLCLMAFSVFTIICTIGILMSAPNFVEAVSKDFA

Rattus norvegicus [10] = species: Rattus norvegicus; assay: Selectivity ratio of Ki for rat alpha4/beta4 nAChR to Ki for rat alpha4/beta2 nAChR
Rattus norvegicus [11] = species: Rattus norvegicus; assay: Selectivity ratio of Ki for rat alpha3/beta4 nAChR to Ki for rat alpha4/beta2 nAChR
[12] = Selectivity ratio of Ki for rat/mouse alpha7 nAChR/5HT3A to Ki for rat alpha4/beta2 nAChR
[13] = molecular target: Sodium-dependent serotonin transporter (Homo sapiens, UniProt P31645); assay: Displacement of [3H]-serotonin from human SERT expressed in African green monkey COS7 cells after 10 mins; type: cell-based, COS-7
Outline: (§4)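 COS7 cells transiently transfected with human SERT, NET or DAT, assayed 40–48 h later. 30 min preincubation with compound in PBS pH 7.4 plus 0.1 mM CaCl2, 0.5 mM MgCl2; ascorbic acid 1 mM added for NET/DAT. Substrate 50 nM final: [3H]serotonin for SERT, [3H]dopamine for NET/DAT.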

[14] = molecular target: Sodium-dependent dopamine transporter (Homo sapiens, UniProt Q01959); assay: Displacement of [3H]-dopamine from human DAT expressed in African green monkey COS7 cells after 10 mins; type: cell-based, COS-7; outline: as §4
[15] = molecular target: Sodium-dependent noradrenaline transporter (Homo sapiens, UniProt P23975); assay: Displacement of [3H]-dopamine from human NET expressed in African green monkey COS7 cells after 10 mins; type: cell-based, COS-7; outline: as §4
Mus musculus = assay: Antidepressant like activity in mouse at 30 mg/kg, sc administered 20 mins before test measured for 6 mins by forced swimming test; type: functional, organism-based; design: dose 30 mg/kg
Outline: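 Mice, n = 7–8, placed singly in a 16 cm beaker holding 20 cm of water at 23.5–24.5 °C. Compound in 0.9% saline given sc at 10 mL/kg 20 min before testing. Swim distance tracked by camera over 6 min, with the first minute excluded. Analysed by one-way ANOVA with planned comparisons.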

Row | Structure (SMILES) | inhibition [2] | pKi [3] | pKi [4] | pKi [5] | pKi [6] | pIC50 [7] | pIC50 [8] | other results
1 | COc1cc2c(cc1OC)[C@]13C[C@@H](OC)C=CC1=CCN3CC2 [ERYSOTRINE] | – | – | – | – | – | – | – | pKi [1]: 6.22
2 | CN1CCc2cc3c(cc2C1)OCO3 | Dose-dependent effect | 5.77 | 4.30 | 3.52 | 3.30 | 5.59 | 3.52 | –
3 | COc1cc2c(cc1OC)C(C1CCCCC1)N(C)CC2 (stereo unspecified) | – | 3.52 | – | – | – | < 3.52 | – | –
4 | c1c2c(cc3c1OCO3)C1CCCN1CC2 (racemic) | Dose-dependent effect | 6.26 | 4.68 | 4.00 | – | 5.48 | 4.00 | –
5 | COc1cc2c(cc1OC)[C@]13CCCC[C@H]1CCN3CC2 (relative stereo) | Dose-dependent effect | 4.00 | 4.00 | 4.00 | 4.52 | 4.51 | 4.30 | –
6 | COc1cc2c(cc1O)C1CCCN1CC2 (racemic) | Dose-dependent effect | 5.47 | 4.00 | 4.00 | 3.52 | 4.64 | 3.52 | –
7 | CO[C@H]1CC=C2CCN3CCC4=C(CC(=O)OC4)[C@]23C1 | – | – | – | – | – | – | – | pKi [9]: 4.98
8 | COc1cc2c(cc1O)CN(C)CC2 | Dose-dependent effect | 5.77 | 4.00 | 3.52 | < 3.30 | 5.36 | < 3.00 | –
9 | COc1cc2c(cc1O)CCN(C)C2 | Dose-dependent effect | 5.00 | 4.00 | 3.52 | < 3.30 | 4.48 | 3.00 | –
10 | CN1CCc2cc(O)c(O)cc2C1 | Dose-dependent effect | 5.17 | 4.00 | 4.00 | < 3.30 | 4.80 | < 3.00 | –
11 | c1c2c(cc3c1OCO3)[C@]13CCCC[C@H]1CCN3CC2 (relative stereo) | Dose-dependent effect | 5.14 | 4.30 | 4.52 | 4.74 | 5.04 | 4.30 | –
12 | Oc1cc2c(cc1O)[C@]13CCCC[C@H]1CCN3CC2 (relative stereo) | Dose-dependent effect | 5.82 | 4.72 | 4.52 | 5.14 | 6.24 | 4.30 | –
13 | CCCCC1c2cc(OC)c(OC)cc2CCN1C (stereo unspecified) | – | 4.52 | – | – | – | < 3.52 | – | –
14 | COc1cc2c(cc1OC)CN(C)CC2 | Dose-dependent effect | 6.06 | 3.52 | 3.52 | < 3.30 | 4.92 | 4.00 | Ratio Ki (Rattus norvegicus [10]): > 300; Ratio Ki (Rattus norvegicus [11]): > 300; Ratio Ki [12]: > 300; pKi [13]: 4.33; pKi [14]: < 2.00; pKi [15]: 3.89; Activity (Mus musculus): Active
15 | COc1cc2c(cc1O)[C@]13CCCC[C@H]1CCN3CC2 (relative stereo) | Dose-dependent effect | 4.74 | 4.64 | 4.52 | 5.26 | 5.54 | 4.48 | –
16 | COc1cc2c(cc1O)CCN1CCCC21 (racemic) | Dose-dependent effect | 4.00 | 4.00 | 3.52 | 3.30 | 4.30 | 3.52 | –
17 | COc1cc2c(cc1O)CCN1CC[C@@H]3CCCC[C@@]231 (relative stereo) | Dose-dependent effect | 5.07 | 4.30 | 4.00 | 4.70 | 5.64 | 4.30 | –
18 | COc1cccc(C2c3cc(OC)c(OC)cc3CCN2C)c1 (stereo unspecified) | – | 3.52 | – | – | – | < 3.52 | – | –
19 | COc1cc2c(cc1OC)C1CCCN1CC2 (racemic) | Dose-dependent effect | 5.26 | 4.00 | 3.52 | < 3.30 | 4.51 | 4.00 | –
20 | CCC1c2cc(OC)c(OC)cc2CCN1C (stereo unspecified) | – | 3.52 | – | – | – | < 3.52 | – | –
21 | COc1cc2c(cc1O)CCN1CC=C3C=C[C@H](OC)C[C@]321 [ERYSODINE] | – | – | – | – | – | – | – | pKi [9]: 5.12
22 | COc1ccc(C2c3cc(OC)c(OC)cc3CCN2C)cc1OC (stereo unspecified) | – | < 3.52 | – | – | – | < 3.52 | – | –
23 | COc1cc2c(cc1OC)C(c1ccccc1)N(C)CC2 (stereo unspecified) | – | 4.00 | – | – | – | < 3.52 | – | –
24 | Oc1cc2c(cc1O)C1CCCN1CC2 (racemic) | Dose-dependent effect | 4.96 | 4.30 | 4.00 | 3.52 | 4.00 | 3.00 | –
